Experimental data: publication PMC12777986 (RSC Medicinal Chemistry, 2025)
Entries after “also recorded” stand apart in the source; their conditions may differ.

What was measured:
C. elegans strain N2 = assay: C. elegans lifespan assay; assay type: in vivo; conditions: for maximal lifespan: untreated 27 d
[1] = Single-dose pharmacokinetics in mice; assay type: in vivo, male CD1 mice
[2] = Plasma protein binding, rapid equilibrium dialysis; assay type: in vitro ADME, mouse (strain CD1); conditions: CD1, mouse, pH 7.4
Procedure, shortened: (§1)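 Equilibrium dialysis (RED): compound was spiked at 2 μM into human or CD1 mouse plasma against PBS pH 7.4. Warfarin served as positive control. Plates were shaken gently at 37 °C for 6 h, and both chambers were quantified by LC–MS to give the unbound fraction.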

[3] = Stability in human plasma; assay type: in vitro ADME; conditions: 2 μM, after 4 h
[4] = Stability in human liver microsomes; assay type: in vitro ADME; conditions: 2 μM, after 2 h
Procedure, shortened: (§2)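 Compound (2 μM) was incubated at 37 °C with human or CD1 mouse liver microsome suspension. The reaction was initiated by adding NADPH as CYP cofactor.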

[5] = Single-dose safety observation and gross necropsy in mice; assay type: in vivo, male CD1 mice
Procedure, shortened: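 Male CD1 mice (n = 3/group) were housed individually in metabolic cages and fasted 4 h, with food returned 2 h post-dose. They received one oral gavage of 25, 50 or 100 mg kg−1 (2.5–10 mg mL−1; 10 mL kg−1) in 40% DMSO/60% 0.5% methyl cellulose. Animals were monitored 14 days and weighed pre-dose and on days 7 and 14. CO2 euthanasia was followed by gross necropsy.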

CYP2C9 = CYP2C9 (Homo sapiens, UniProt P11712); assay: Human liver microsome CYP inhibition assay, CYP2C9; assay type: biochemical; conditions: human liver microsomes
Sequence of CYP2C9 (P11712 whole entry, canonical isoform): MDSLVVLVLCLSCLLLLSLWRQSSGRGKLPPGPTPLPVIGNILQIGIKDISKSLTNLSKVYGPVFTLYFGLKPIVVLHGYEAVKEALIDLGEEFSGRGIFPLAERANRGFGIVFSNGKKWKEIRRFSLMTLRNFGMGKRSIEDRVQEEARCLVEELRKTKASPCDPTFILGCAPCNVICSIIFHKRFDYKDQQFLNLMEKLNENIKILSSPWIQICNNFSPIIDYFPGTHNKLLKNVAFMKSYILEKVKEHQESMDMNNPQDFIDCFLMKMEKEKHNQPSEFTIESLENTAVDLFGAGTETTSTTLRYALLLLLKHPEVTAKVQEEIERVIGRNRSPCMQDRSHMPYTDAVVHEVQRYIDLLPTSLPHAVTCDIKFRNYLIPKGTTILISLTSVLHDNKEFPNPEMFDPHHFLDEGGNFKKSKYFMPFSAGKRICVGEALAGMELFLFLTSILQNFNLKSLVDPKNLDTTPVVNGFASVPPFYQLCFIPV
Procedure, shortened: (§3)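 Human liver microsomes were mixed with an isoform-specific CYP substrate and either compound or a positive-control inhibitor, then pre-incubated at 37 °C for 30 min. Reactions were started by adding an NADPH-regenerating system.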

CYP2B6 = target: T1, CYP2B6 (Homo sapiens, UniProt P20813); assay: Human liver microsome CYP inhibition assay, CYP2B6; assay type: biochemical; conditions: human liver microsomes
T1 sequence (P20813 1-491): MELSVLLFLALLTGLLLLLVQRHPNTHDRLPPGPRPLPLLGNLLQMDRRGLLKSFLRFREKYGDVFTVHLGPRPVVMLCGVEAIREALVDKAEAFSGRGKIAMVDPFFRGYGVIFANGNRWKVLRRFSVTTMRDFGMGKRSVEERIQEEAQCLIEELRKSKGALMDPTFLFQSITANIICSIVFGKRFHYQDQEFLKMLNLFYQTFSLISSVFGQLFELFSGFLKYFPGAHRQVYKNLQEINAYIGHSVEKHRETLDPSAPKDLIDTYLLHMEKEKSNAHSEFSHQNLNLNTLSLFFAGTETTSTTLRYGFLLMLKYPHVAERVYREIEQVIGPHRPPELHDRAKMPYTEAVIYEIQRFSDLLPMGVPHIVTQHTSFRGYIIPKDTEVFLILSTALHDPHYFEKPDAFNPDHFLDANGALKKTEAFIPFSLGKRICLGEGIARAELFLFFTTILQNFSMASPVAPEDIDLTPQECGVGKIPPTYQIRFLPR
Procedure, shortened: as §3

[6] = Bidirectional Caco-2 cell permeability assay; assay type: in vitro ADME; conditions: human
[7] = Stability in mouse plasma; assay type: in vitro ADME, mouse (strain CD1); conditions: 2 μM, after 4 h
PCFT transporter = target: T2, PCFT transporter (Homo sapiens, UniProt Q96NT5); assay: Folate uptake assay in Caco-2 cell monolayers; assay type: cell-based; conditions: Caco-2, pH 5.5, read-out: inhibition of folate uptake
T2 sequence (Q96NT5 1-459): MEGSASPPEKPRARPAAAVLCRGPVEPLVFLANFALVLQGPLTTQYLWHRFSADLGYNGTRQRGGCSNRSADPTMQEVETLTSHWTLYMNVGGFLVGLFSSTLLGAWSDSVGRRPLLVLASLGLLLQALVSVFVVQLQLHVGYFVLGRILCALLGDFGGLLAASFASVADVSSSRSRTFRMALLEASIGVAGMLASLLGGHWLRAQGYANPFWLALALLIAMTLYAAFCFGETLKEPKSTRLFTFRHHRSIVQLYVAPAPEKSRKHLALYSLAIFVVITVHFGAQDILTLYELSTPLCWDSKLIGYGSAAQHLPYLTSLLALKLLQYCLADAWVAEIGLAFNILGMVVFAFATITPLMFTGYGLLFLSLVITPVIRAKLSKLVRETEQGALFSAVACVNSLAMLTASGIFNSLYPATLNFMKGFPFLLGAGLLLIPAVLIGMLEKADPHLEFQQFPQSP
Procedure, shortened: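 Caco-2 cells were grown in high-glucose DMEM with 10% FBS, penicillin/streptomycin and NEAA, seeded at 3 × 10^4 cells/well and differentiated 8–10 days. Monolayers were pre-incubated 30 min at 37 °C in HBSS/10 mM MES pH 5.5 with compound (50 μM), pemetrexed or DMSO, then exposed 6 min to 10 nM [3H]folic acid ± inhibitor. Uptake was counted by scintillation, normalized to BCA protein and expressed as % of vehicle. Run in duplicate.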

[8] = Single-dose safety observation and gross necropsy in rats; assay type: in vivo, male Sprague–Dawley rats
Procedure, shortened: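 Male Sprague–Dawley rats (n = 3/group) were housed in metabolic cages and fasted overnight, with food returned 4 h post-dose. They received one oral gavage of 100 or 200 mg kg−1 (10 mL kg−1) in 40% DMSO/60% 0.5% methyl cellulose. Animals were monitored for 14 days, with body weight recorded before dosing and on days 7 and 14. Gross necropsy was done after CO2 euthanasia.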

[9] = target: cloned hERG potassium channels (Homo sapiens, UniProt Q12809); assay: hERG assay, automated patch clamp; assay type: cell-based
Sequence of cloned hERG potassium channels (Q12809 whole entry): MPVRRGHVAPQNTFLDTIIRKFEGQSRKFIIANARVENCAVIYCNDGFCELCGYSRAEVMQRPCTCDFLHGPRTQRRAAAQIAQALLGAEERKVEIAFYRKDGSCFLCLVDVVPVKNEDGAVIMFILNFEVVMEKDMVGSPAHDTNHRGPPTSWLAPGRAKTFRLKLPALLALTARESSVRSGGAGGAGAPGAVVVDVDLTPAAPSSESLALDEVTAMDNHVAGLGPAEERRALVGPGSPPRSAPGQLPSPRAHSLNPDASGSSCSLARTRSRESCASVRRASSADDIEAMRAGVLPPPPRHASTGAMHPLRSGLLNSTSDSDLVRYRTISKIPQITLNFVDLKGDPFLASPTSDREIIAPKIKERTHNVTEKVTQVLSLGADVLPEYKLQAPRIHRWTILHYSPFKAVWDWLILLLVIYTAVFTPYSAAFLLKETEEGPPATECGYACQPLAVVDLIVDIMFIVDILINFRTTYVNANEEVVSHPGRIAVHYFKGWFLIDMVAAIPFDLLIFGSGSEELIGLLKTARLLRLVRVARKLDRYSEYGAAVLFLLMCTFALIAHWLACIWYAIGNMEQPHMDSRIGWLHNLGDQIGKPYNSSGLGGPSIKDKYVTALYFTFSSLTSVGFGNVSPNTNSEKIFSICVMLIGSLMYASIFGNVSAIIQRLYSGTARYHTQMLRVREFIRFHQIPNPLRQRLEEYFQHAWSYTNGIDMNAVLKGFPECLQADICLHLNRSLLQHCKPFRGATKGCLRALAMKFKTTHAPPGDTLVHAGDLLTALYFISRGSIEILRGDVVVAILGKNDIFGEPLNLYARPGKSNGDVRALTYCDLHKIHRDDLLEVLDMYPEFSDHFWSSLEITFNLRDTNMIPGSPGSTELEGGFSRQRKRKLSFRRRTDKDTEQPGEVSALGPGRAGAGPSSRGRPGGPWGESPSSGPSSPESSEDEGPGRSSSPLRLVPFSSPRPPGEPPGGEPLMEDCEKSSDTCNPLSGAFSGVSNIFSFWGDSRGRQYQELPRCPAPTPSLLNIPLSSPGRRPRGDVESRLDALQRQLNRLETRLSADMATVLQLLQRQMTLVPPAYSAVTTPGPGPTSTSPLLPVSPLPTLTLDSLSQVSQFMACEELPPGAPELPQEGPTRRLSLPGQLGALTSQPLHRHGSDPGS
Procedure, shortened: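 Automated parallel patch clamp (QPatch II) was run at room temperature on HEK293 cells expressing KCNH2. Compound was applied at 0.1, 1, 10 and 100 μM (n ≥ 3), at least 6 min per concentration, from DMSO stocks diluted into HEPES-buffered saline. Cisapride 0.05 μM served as positive control. % current inhibition came from steady-state currents before and after each application.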

CYP3A4 = CYP3A4 (Homo sapiens, UniProt P08684); assay: Human liver microsome CYP inhibition assay, CYP3A4; assay type: biochemical; conditions: human liver microsomes
Sequence of CYP3A4 (P08684 whole entry): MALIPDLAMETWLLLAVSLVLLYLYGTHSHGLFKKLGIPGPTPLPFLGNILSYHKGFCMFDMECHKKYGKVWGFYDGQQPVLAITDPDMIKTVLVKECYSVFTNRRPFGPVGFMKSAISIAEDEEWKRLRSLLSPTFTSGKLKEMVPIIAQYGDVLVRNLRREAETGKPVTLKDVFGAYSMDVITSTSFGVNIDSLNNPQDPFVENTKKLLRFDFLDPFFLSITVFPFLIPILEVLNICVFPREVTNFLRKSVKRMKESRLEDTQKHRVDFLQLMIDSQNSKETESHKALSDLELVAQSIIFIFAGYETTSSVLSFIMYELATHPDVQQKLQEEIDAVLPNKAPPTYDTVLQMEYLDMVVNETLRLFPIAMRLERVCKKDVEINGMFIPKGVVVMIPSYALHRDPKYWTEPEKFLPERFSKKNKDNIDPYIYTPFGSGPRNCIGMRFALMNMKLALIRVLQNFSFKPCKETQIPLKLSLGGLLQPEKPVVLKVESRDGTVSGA
Procedure, shortened: as §3

CYP1A2 = target: T3, CYP1A2 (Homo sapiens, UniProt P05177); assay: Human liver microsome CYP inhibition assay, CYP1A2; assay type: biochemical; conditions: human liver microsomes
T3 sequence (P05177 1-516): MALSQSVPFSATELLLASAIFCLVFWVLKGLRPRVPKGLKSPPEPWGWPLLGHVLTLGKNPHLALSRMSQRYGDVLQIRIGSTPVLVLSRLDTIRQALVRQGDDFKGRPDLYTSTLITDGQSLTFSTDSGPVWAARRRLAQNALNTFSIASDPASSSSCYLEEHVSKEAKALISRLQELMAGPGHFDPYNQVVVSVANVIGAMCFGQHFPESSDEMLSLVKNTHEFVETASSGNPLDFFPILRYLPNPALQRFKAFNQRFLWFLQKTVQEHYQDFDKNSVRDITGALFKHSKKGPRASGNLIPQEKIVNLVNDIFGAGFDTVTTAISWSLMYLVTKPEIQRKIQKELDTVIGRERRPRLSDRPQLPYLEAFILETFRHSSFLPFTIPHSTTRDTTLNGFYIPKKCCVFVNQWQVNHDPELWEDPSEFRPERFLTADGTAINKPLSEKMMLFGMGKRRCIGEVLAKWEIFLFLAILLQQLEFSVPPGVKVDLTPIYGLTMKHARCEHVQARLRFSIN
Procedure, shortened: as §3

[10] = system: Salmonella typhimurium tester strains TA98, TA100, TA1535, TA1537 and Escherichia coli strain WP2 uvrA; assay: Ames bacterial reverse mutation assay; conditions: 1.4 × 10^−7 to 2.3 mM
CYP2D6 = CYP2D6 (Homo sapiens, UniProt P10635); assay: Human liver microsome CYP inhibition assay, CYP2D6; assay type: biochemical; conditions: human liver microsomes
Sequence of CYP2D6 (P10635 whole entry): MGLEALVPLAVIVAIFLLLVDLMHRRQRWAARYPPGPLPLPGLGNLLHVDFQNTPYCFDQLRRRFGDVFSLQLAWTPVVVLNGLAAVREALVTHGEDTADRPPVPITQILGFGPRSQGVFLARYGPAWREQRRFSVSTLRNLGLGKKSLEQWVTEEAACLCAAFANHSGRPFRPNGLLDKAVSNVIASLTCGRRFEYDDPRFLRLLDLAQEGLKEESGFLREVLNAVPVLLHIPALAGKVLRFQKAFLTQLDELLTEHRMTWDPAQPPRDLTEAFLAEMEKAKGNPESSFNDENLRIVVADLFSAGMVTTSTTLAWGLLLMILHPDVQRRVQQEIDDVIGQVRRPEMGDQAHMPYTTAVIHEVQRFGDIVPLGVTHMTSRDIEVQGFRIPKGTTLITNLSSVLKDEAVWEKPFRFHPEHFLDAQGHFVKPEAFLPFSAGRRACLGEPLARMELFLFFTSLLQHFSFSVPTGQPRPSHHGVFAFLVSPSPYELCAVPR
Procedure, shortened: as §3

[11] = Single-dose pharmacokinetics in rats; assay type: in vivo, male Sprague–Dawley rats; conditions: rats vs mice, oral single dose
Procedure, shortened: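 Male Sprague–Dawley rats with jugular vein cannulas (n = 3/group) were fasted overnight, with food returned 4 h post-dose. Single oral gavage of 100 or 200 mg kg−1 (10 or 20 mg mL−1; 10 mL kg−1) in 40% DMSO/60% 0.5% methyl cellulose. Cannula blood was drawn at 0.5, 1, 2, 4, 6, 8 and 24 h into K2EDTA, spun to plasma at 5 °C and stored at −70 °C for PK analysis.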

CYP2C8 = target: T4, CYP2C8 (Homo sapiens, UniProt P10632); assay: Human liver microsome CYP inhibition assay, CYP2C8; assay type: biochemical; conditions: human liver microsomes
T4 sequence (P10632 1-490): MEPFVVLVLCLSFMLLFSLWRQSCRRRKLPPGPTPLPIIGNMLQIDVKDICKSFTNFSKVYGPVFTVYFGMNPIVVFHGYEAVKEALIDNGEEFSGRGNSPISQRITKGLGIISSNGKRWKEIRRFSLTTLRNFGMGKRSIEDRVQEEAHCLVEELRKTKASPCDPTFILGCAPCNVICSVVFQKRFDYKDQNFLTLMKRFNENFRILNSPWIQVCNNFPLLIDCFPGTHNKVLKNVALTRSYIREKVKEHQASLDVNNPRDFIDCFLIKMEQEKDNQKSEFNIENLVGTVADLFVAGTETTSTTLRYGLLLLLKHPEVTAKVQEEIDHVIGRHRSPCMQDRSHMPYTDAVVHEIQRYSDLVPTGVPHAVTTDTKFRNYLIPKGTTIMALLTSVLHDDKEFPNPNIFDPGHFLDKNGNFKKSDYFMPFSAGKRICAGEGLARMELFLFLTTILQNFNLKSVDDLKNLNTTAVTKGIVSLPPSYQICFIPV
Procedure, shortened: as §3

HepG2 cells = assay: HepG2 cytotoxicity assay; assay type: cell-based, human; conditions: 50 μM
Procedure, shortened: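 HepG2 cells were kept in DMEM with 10% FBS and penicillin/streptomycin at 37 °C, 5% CO2, seeded ~5000 cells/well and allowed to attach overnight. Serial dilutions of compound in medium were added, with 0.1% DMSO vehicle and terfenadine as positive control. Viability was read by CellTiter-Glo ATP luminescence and normalized to vehicle as % viability per concentration.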

[12] = Plasma protein binding, rapid equilibrium dialysis; assay type: in vitro ADME; conditions: human, pH 7.4
Procedure, shortened: as §1

CYP2C19 = CYP2C19 (Homo sapiens, UniProt P33261); assay: Human liver microsome CYP inhibition assay, CYP2C19; assay type: biochemical; conditions: human liver microsomes
Sequence of CYP2C19 (P33261 whole entry): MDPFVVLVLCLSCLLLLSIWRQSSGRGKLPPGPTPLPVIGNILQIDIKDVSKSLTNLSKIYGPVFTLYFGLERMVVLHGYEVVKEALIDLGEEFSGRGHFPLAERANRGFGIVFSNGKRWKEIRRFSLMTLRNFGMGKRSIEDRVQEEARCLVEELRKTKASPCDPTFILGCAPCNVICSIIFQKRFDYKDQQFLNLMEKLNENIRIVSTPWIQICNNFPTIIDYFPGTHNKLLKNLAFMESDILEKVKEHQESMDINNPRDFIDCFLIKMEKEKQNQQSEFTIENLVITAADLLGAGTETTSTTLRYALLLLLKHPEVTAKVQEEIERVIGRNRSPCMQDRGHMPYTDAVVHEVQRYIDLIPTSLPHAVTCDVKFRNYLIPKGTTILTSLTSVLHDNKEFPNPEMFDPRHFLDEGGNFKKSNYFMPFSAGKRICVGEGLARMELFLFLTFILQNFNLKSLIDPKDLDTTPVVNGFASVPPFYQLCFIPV
Procedure, shortened: as §3

[13] = Stability in mouse liver microsomes; assay type: in vitro ADME, mouse (strain CD1); conditions: 2 μM, after 2 h
Procedure, shortened: as §2

[14] = male, CD1, mouse, plasma, po, 100 mg/kg
[15] = monitored 14 days after single oral dose
[16] = continuous exposure, 50 and 100 μM

Cc1ccc(NC(=O)N2Cc3[nH]cnc3C[C@H]2c2nc(-c3ccc4c(c3)OCO4)no2)cc1 [MPOL_D_1, (6S)-6-[3-(2H-1,3-benzodioxol-5-yl)-1,2,4-oxadiazol-5-yl]-N-(4-methylphenyl)3H,4H,5H,6H,7H-imidazo[4,5-c]pyridine-5-carboxamide]
effect on lifespan (C. elegans strain N2; dose range 1–100 μM, compared with MPOL_B_1): did not exhibit similar effects

CC(=O)N1CCC(C(=O)N2CCN3C(=O)c4cc(-c5ccccc5)ccc4NC(=O)C3C2)CC1 (centres unmarked) [MPOL_B_1, 13-(1-acetylpiperidine-4-carbonyl)-5-phenyl-1,9,13-triazatricyclo[9.4.0.03,8]pentadeca-3(8),4,6-triene-2,10-dione]
concentration of the drug in fecal samples ([1]; collected 24 hours after oral administration): 5 to 10 mg/g | AUC(0-t) [1, 14]: 2380 ± 1180 ng·h/mL | Cmax [1, 14]: 416 ± 67 ng/mL | Tmax [1, 14]: 1.7 ± 0.6 h | half-life [1, 14]: 5.7 ± 4.1 h | systemic bioavailability (dose proportionality of AUC) ([1]; mice, oral gavage 25, 50 and 100 mg kg^−1): became saturated at doses of 50 mg kg^−1 and above | fraction unbound at 6 h, 2 μM [2]: 0.294 ± 0.059 | Stability in human plasma [3]: >90% after 4 h | Stability in human microsomes [4]: >90% after 2 h | gross necropsy ([5]; group 2, 50 mg kg^−1): had an enlarged stomach when gross necropsy was performed, and another from the same group had dark patches on the lungs | gross necropsy ([5]; highest dose (100 mg kg^−1)): no organ pathologies or other abnormalities; also recorded: No abnormalities | body weight loss [5, 15]: no significant body weight loss | signs of illness [5, 15]: no signs of illness | inhibition at 5 min, 50 µM (CYP2C9): 11.4% | inhibition at 5 min, 50 µM (CYP2B6): 0% | Papp A→B at 2 h, 10 μM [6]: 0.37 ×10⁻⁶ cm/s | Papp B→A at 2 h, 10 μM [6]: 7.17 ×10⁻⁶ cm/s | Stability in mouse plasma [7]: >90% after 4 h | inhibition at 50 µM (PCFT transporter): 42% | gross necropsy ([8]; group 1, 100 mg kg^−1): enlarged stomach and caecum and blood in the abdominal cavity | gross necropsy ([8]; highest dose (200 mg kg^−1)): no organ pathologies or other abnormalities | body weight loss [8, 15]: no significant body weight loss | signs of illness [8, 15]: no signs of illness | IC50 [9]: 87 µM | inhibition at 5 min, 50 µM (CYP3A4): 22.5% | inhibition at 5 min, 50 µM (CYP1A2): 5.2% | Ames mutagenicity test [10]: Not mutagenic | inhibition at 5 min, 50 µM (CYP2D6): 16.9% | systemic bioavailability in rats, times lower than in mice [11]: approximately 10 times | inhibition at 5 min, 50 µM (CYP2C8): 4.9% | Hep2 cells cytotoxicity (HepG2 cells): Not significant | fraction unbound at 6 h, 2 μM [12]: 0.525 ± 0.08 | maximal lifespan (C. elegans strain N2; 50 μM): 35 days | maximal lifespan (C. elegans strain N2; 100 μM): 35 days | increase of lifespan (C. elegans strain N2; C. elegans): up to 30% | longer maximal lifespan (C. elegans strain N2; [16]): ~30% | longer mean lifespan (C. elegans strain N2; [16]): ~30% | inhibition at 5 min, 50 µM (CYP2C19): 19.4% | Stability in mouse microsomes [13]: 83% after 2 h

Nc1nc2[nH]cc(CCc3ccc(C(=O)N[C@@H](CCC(=O)O)C(=O)O)cc3)c2c(=O)[nH]1 [pemetrexed, reference compound]
inhibition at 50 µM (PCFT transporter): 62%
